Assay results: ChEMBL document CHEMBL1140989, “Synthesis, penetrability and intracellular targeting of fluorescein-tagged peptoids and peptide-peptoid hybrids” (Bioorg Med Chem, 2009)
Square brackets hold non-standard residues; d marks the D form. Peptide text beside a SMILES is read from it. * marks the point of attachment. X1 = O=C(O)c1cc(C(=O)*)ccc1-c1c2ccc(=O)cc-2oc2cc(O)ccc12; Gly(N-(CH2)6NH2) = NCCCCCCNCC(=O)O; Ahx = NCCCCCC(=O)O

Experiments:
Type in all cases: cell-based
HeLa = test: Cytotoxicity against human HeLa cells after 24 hrs by MTT assay
Procedure, shortened: (§1)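 Cells kept in 10 µM peptoid in medium. Viability read by MTT 24 h after compound addition, absorbance at 570 nm.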

K562 = test: Cytotoxicity against human K562 cells after 24 hrs by MTT assay; settings: k562, 24 h; procedure, shortened: as §1
L929 = test: Cytotoxicity against mouse L929 cells after 24 hrs by MTT assay; settings: l929, 24 h; procedure, shortened: as §1

Measured: Activity

NCCCCCCN(CC(N)=O)C(=O)CN(CCCCCCN)C(=O)CN(CCCCCCN)C(=O)CCCCCNC(=O)c1ccc(-c2c3ccc(=O)cc-3oc3cc(O)ccc23)c(C(=O)O)c1
Non-toxic: HeLa | K562 | L929

NCCCCCCN(CC(N)=O)C(=O)CCCCCNC(=O)c1ccc(-c2c3ccc(=O)cc-3oc3cc(O)ccc23)c(C(=O)O)c1
Non-toxic: HeLa | K562 | L929

NCCCCCCN(CC(N)=O)C(=O)CN(CCCCCCN)C(=O)CN(CCCCCCN)C(=O)CN(CCCCCCN)C(=O)CN(CCCCCCN)C(=O)CCCCCNC(=O)c1ccc(-c2c3ccc(=O)cc-3oc3cc(O)ccc23)c(C(=O)O)c1
Non-toxic: HeLa | K562 | L929

NCCCCCCN(CC(N)=O)C(=O)CN(CCCCCCN)C(=O)CN(CCCCCCN)C(=O)CN(CCCCCCN)C(=O)CN(CCCCCCN)C(=O)CN(CCCCCCN)C(=O)CN(CCCCCCN)C(=O)CCCCCNC(=O)c1ccc(-c2c3ccc(=O)cc-3oc3cc(O)ccc23)c(C(=O)O)c1 ({X1-Ahx}-[Gly(N-(CH2)6NH2)][Gly(N-(CH2)6NH2)][Gly(N-(CH2)6NH2)][Gly(N-(CH2)6NH2)][Gly(N-(CH2)6NH2)][Gly(N-(CH2)6NH2)][Gly(N-(CH2)6NH2)]-NH2)
Non-toxic: HeLa | K562 | L929
